ChEMBL document CHEMBL1140999, “Succinyl hydroxamates as potent and selective non-peptidic inhibitors of procollagen C-proteinase: design, synthesis, and evaluation as topically applied, dermal anti-scarring agents” (Bioorg Med Chem Lett, 2008)
≈ marks a conversion by molar mass, not a printed value. Each block holds one molecule with its values, some of them ahead of it.

Key:
[1] = molecular target: T1, Bone morphogenetic protein 1 (Homo sapiens, UniProt P13497); test: Inhibition of human procollagen C-proteinase expressed in CHO cells by fluorescence assay; format: cell-based
T1 sequence (P13497 whole entry): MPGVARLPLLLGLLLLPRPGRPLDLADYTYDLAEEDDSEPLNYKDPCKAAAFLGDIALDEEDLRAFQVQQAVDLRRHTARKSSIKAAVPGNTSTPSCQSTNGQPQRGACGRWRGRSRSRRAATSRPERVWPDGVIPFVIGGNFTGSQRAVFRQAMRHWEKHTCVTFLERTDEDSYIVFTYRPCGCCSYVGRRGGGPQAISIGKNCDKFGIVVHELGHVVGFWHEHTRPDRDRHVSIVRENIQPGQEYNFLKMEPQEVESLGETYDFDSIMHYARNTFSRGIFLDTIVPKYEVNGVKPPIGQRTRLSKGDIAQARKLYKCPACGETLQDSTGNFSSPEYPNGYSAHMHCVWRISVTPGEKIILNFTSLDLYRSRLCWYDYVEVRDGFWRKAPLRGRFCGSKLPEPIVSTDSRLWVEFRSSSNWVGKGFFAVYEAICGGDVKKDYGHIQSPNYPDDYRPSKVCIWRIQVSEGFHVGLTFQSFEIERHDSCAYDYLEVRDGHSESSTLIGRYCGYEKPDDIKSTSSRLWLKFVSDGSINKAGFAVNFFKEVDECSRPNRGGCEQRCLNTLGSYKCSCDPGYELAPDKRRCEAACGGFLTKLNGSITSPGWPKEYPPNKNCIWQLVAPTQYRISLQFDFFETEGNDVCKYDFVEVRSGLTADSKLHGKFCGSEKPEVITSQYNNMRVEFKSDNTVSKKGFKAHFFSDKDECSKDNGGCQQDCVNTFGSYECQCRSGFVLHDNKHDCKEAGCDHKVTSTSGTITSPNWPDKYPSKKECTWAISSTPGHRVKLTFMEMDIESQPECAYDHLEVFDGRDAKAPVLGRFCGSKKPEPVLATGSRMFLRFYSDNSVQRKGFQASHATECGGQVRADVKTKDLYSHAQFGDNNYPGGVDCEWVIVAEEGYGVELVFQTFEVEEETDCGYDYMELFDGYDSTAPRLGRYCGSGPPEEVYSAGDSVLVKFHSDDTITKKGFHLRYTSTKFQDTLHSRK

[2] = Plasma clearance in rat at 2 mg/kg, iv administered as single dose; format: ADME, organism-based; set-up: dose 2 mg/kg, route intravenous
Procedure, shortened: (§1)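 Male rats (n = 2) received a single intravenous dose of 2 mg/kg. Plasma sampling gave half-life, clearance and volume of distribution. Concentrations were also followed after dosing against the assay's limit of quantification.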

[3] = Cmax in dog at 2 mg/kg, po administered as single dose; format: ADME, organism-based, Canis lupus familiaris; set-up: dose 2 mg/kg, route oral; settings: in vivo
Procedure, shortened: (§2)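 Male dogs (n = 2) received a single intravenous dose of 0.5 mg/kg or a single oral dose of 2 mg/kg. Plasma concentrations were used to derive half-life, clearance, volume of distribution, Cmax, Tmax and oral bioavailability.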

[4] = Volume of distribution in rat at 2 mg/kg, iv administered as single dose; format: ADME, organism-based; set-up: dose 2 mg/kg, route intravenous; settings: in vivo; procedure, shortened: as §1
[5] = Metabolic stability in dog liver microsomes assessed as half life; format: ADME, Canis lupus familiaris, Microsome
[6] = Oral bioavailability in dog at 2 mg/kg administered as single dose; format: ADME, organism-based, Canis lupus familiaris; settings: in vivo; procedure, shortened: as §2
[7] = molecular target: 3',5'-cyclic-AMP phosphodiesterase 4A (Homo sapiens, UniProt P27815); test: Inhibition of PDE4A
Zone of skin [8] = test: Effect on transepidermal penetration in human cadaver skin assessed as TED flux after 24 hrs by LC-MS/MS analysis using [14C]mannitol as receptor fluid in presence of propylene glycol-citrate buffer-ethanol; format: functional
Procedure, shortened: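 Human cadaver stratum corneum was mounted in a Franz diffusion cell and exposed for 24 h to a solution in propylene glycol–citrate buffer–ethanol (20:30:50). Receptor-chamber concentration was used to calculate TED flux.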

[9] = Volume of distribution in dog at 0.5 mg/kg, iv administered as single dose; format: ADME, organism-based, Canis lupus familiaris; set-up: dose 0.5 mg/kg, route intravenous; settings: in vivo; procedure, shortened: as §2
Zone of skin [10] = test: Effect on transepidermal penetration in human cadaver skin assessed as TED flux after 24 hrs by LC-MS/MS analysis using [14C]mannitol as receptor fluid; format: functional
Procedure, shortened: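 Human cadaver stratum corneum was mounted in a Franz diffusion cell and exposed for 24 h to a solution in 50% aqueous propylene glycol (pH 6.8). Compound reaching the receptor chamber was measured and a flux rate was calculated. Reported as mean ± SEM, n = 6–10.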

Fibroblast [11] = test: Reduction in collagen deposition in human fibroblasts after 8 days by HPLC; format: functional, cell-based
[12] = Metabolic stability in human liver microsomes assessed as half life; format: ADME, Microsome
[13] = Dissociation constant, pKa of the compound; format: physicochemical
[14] = molecular target: T1, Bone morphogenetic protein 1; test: Inhibition of human procollagen C-proteinase assessed as [3H]procollagen turnover by scintillation counting
[15] = molecular target: 3',5'-cyclic-AMP phosphodiesterase 4D (Homo sapiens, UniProt Q08499); test: Inhibition of PDE4D
Fibroblast [16] = test: Reduction in collagen deposition in human fibroblasts at 10 uM after 8 days by HPLC; format: functional; set-up: scale not given: the % may be the effect or the level left
[17] = Plasma clearance in dog at 0.5 mg/kg, iv administered as single dose; format: ADME, organism-based, Canis lupus familiaris; set-up: dose 0.5 mg/kg, route intravenous; procedure, shortened: as §2
[18] = Plasma concentration in rat at 2 mg/kg, iv administered as single dose after 2 hrs; format: ADME, organism-based; set-up: dose 2 mg/kg, route intravenous; procedure, shortened: as §1
[19] = Elimination half life in dog at 0.5 mg/kg, iv administered as single dose; format: ADME, organism-based, Canis lupus familiaris; set-up: dose 0.5 mg/kg, route intravenous; settings: in vivo, read-out: beta t1/2 (converted); procedure, shortened: as §2
[20] = molecular target: 3',5'-cyclic-AMP phosphodiesterase 4B (Homo sapiens, UniProt Q07343); test: Inhibition of PDE4B
[21] = Tmax in dog at 2 mg/kg, po administered as single dose; format: ADME, organism-based, Canis lupus familiaris; set-up: dose 2 mg/kg, route oral; settings: in vivo; procedure, shortened: as §2
[22] = Aqueous solubility in phosphate-buffered saline at pH 7.4 by HPLC; format: physicochemical
[23] = Elimination half life in rat at 2 mg/kg, iv administered as single dose; format: ADME, organism-based; set-up: dose 2 mg/kg, route intravenous; settings: in vivo, read-out: beta t1/2 (converted); procedure, shortened: as §1
[24] = Saturated solubility in propylene glycol-citrate buffer-ethanol; format: physicochemical
[25] = Lipophilicity, log D at pH 7.4; format: physicochemical; settings: buffer
[26] = molecular target: 3',5'-cyclic-AMP phosphodiesterase 4C (Homo sapiens, UniProt Q08493); test: Inhibition of PDE4C
[27] = Metabolic stability in rat liver microsomes assessed as half life; format: ADME, Microsome
[28] = Drug level in pig skin assessed as steady state concentration at 0.9 mg/ml in 50% aqueous propylene glycol administered tropically after 24 hrs; format: ADME, tissue-based, Sus scrofa, Zone of skin; settings: topical or ocular, read-out: Drug uptake
Procedure, shortened: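 Applied topically to intact pig skin as a 0.9 mg/ml solution in 50% aqueous propylene glycol. Tissue level was measured in the upper dermis as the steady-state concentration at 24 h.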

Stromelysin-1 = Stromelysin-1 (Homo sapiens, UniProt P08254); test: Inhibition of human MMP3 by fluorescence assay
Chain of Stromelysin-1 (P08254 whole entry): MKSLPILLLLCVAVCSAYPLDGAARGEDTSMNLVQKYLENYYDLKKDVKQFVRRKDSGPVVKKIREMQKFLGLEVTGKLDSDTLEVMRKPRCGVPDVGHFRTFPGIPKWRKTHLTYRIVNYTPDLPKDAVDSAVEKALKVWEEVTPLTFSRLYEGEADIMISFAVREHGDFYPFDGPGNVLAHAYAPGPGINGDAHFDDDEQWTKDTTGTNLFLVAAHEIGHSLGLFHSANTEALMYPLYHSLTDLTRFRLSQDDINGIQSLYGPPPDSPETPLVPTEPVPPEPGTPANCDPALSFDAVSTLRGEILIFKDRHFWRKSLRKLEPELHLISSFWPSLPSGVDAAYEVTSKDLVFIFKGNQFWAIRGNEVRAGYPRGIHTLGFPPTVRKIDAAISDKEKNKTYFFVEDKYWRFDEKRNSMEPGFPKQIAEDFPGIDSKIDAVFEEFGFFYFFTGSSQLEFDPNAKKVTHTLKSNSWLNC

Chain of 3',5'-cyclic-AMP phosphodiesterase 4A (P27815 whole entry): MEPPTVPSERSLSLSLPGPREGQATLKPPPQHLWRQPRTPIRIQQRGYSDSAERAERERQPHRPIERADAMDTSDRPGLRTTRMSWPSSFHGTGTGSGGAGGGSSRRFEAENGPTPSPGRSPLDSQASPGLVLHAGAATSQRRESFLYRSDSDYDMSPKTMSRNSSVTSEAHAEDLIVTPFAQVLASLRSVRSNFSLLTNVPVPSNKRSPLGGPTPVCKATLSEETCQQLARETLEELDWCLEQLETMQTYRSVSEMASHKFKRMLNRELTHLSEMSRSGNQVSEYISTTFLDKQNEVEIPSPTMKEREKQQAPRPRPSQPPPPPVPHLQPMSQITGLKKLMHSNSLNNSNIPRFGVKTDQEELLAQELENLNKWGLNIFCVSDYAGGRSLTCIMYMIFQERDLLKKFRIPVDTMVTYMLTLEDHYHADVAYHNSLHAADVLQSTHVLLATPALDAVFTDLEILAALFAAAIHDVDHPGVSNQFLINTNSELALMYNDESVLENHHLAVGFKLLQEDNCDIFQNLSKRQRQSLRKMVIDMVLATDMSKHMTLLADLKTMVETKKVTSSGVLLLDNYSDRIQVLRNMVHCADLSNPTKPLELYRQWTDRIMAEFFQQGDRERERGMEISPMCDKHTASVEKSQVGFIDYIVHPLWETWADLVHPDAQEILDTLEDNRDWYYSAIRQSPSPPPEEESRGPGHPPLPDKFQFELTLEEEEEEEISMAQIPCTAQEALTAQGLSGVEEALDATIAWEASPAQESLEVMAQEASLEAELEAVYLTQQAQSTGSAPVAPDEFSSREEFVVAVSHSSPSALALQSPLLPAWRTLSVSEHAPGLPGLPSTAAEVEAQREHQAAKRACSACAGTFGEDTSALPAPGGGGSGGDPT
Chain of 3',5'-cyclic-AMP phosphodiesterase 4C (Q08493 whole entry): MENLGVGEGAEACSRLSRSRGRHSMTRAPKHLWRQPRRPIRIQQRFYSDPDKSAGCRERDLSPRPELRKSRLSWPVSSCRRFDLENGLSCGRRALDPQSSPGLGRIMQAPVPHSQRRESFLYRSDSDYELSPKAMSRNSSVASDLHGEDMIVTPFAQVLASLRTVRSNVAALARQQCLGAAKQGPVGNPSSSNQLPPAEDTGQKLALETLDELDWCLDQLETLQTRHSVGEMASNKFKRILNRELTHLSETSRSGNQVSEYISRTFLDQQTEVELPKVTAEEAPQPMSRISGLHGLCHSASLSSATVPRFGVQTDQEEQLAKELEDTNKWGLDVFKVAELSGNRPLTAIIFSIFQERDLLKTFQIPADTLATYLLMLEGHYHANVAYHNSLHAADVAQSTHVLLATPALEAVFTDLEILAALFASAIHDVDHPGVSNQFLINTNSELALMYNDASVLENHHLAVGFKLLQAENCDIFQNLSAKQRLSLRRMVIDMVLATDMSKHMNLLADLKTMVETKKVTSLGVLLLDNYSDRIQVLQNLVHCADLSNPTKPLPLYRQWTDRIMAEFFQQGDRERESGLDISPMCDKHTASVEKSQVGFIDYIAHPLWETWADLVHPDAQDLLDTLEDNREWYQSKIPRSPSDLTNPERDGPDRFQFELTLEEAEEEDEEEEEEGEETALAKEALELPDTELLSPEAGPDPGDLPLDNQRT
Chain of 3',5'-cyclic-AMP phosphodiesterase 4B (Q07343 whole entry): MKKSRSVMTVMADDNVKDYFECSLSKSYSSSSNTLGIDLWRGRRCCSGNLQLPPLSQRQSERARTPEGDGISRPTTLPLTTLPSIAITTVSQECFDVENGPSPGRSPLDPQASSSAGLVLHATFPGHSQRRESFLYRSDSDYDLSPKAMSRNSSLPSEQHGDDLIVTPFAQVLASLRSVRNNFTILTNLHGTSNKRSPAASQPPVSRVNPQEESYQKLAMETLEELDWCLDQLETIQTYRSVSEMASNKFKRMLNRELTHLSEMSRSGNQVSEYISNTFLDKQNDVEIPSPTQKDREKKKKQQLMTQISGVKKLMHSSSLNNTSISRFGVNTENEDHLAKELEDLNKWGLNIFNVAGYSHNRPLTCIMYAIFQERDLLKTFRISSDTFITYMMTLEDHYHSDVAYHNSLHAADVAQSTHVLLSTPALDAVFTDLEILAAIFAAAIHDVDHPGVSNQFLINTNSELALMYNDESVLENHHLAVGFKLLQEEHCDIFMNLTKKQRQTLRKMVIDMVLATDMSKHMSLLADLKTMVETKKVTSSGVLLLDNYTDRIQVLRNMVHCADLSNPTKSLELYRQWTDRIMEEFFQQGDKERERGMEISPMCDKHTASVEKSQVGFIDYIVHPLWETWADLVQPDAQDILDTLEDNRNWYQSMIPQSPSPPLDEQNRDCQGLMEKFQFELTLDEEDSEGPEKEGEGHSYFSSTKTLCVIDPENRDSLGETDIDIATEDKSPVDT
Chain of 3',5'-cyclic-AMP phosphodiesterase 4D (Q08499 whole entry): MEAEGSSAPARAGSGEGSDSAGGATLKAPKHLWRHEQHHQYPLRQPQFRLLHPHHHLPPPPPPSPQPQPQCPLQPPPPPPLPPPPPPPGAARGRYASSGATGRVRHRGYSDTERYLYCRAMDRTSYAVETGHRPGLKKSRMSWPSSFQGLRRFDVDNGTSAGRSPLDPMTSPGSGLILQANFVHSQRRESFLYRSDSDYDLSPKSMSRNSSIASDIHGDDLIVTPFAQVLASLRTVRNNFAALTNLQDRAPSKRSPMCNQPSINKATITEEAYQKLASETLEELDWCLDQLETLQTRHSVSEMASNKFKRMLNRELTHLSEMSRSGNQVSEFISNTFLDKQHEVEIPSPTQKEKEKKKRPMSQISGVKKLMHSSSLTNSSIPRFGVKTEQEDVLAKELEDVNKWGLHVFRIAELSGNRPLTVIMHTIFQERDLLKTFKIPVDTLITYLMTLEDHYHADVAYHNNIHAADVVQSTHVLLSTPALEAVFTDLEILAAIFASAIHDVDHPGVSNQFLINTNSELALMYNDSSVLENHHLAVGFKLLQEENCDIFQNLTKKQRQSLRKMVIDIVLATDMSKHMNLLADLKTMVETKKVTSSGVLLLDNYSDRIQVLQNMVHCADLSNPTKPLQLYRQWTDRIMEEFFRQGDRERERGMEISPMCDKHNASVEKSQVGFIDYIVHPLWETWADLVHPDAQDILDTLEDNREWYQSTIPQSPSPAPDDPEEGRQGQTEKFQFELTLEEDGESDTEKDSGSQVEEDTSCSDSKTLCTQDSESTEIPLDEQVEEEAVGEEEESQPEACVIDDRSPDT

- IC50 [1]: 28 nM
SMILES: CNC(=O)c1noc([C@H](CCCC2CCCCC2)CC(=O)NO)n1

- IC50 [1]: 32 nM
SMILES: CCCNC(=O)c1noc([C@H](CCCC2CCCCC2)CC(=O)NO)n1

- IC50 [1]: 43 nM
SMILES: O=C(C[C@@H](CCCC1CCCCC1)c1nc(C(=O)N2CCCC2)no1)NO

- IC50 [1]: 33 nM
SMILES: O=C(C[C@@H](CCCC1CCCCC1)c1nc(C(=O)NCC2CC2)no1)NO

- IC50 [1]: 45 nM
SMILES: CN(C)C(=O)c1coc([C@H](CCCC2CCCCC2)CC(=O)NO)n1

- clearance [2]: 157 mL/min/kg
- Cmax [3]: 110 ng/mL
- Vd [4]: 12 L/kg
- half-life [5]: 9 min
- bioavailability [6]: 13%
- IC50 [7]: 1800 nM
- Vd [9]: 4.6 L/kg
- half-life [12]: 19 min
- pKa [13]: 9
- IC50 [14]: 26 nM
- IC50 [15]: 900 nM
- clearance [17]: 35 mL/min/kg
- concentration at 2 h [18]: < 100 ng/mL
- half-life [19]: 90 min
- IC50 [20]: 1500 nM
- Tmax [21]: 30 min
- solubility [22]: 35 µg/mL (≈ 108 µM)
- half-life [23]: 48 min
- solubility thermodynamic [24]: 13800 µg/mL (≈ 42500 µM)
- logD [25]: 2.6
- IC50 [26]: 2400 nM
- half-life [27]: < 2 min
- concentration at 24 h [28]: 10 µM
SMILES: NC(=O)c1noc([C@H](CCCC2CCCCC2)CC(=O)NO)n1
- TED (Zone of skin [8]): 1.59 microg/cm2/h
- TED (Zone of skin [10]): 0.3 microg/cm2/h
- Activity (Fibroblast [11]): Dose-dependent effect
- IC50 (Fibroblast [11]; 192 h): 2100 nM
- Activity (Fibroblast [16]): 76%

- IC50 [1]: 40 nM
SMILES: CN(Cc1ccccn1)C(=O)c1noc([C@H](CCCC2CCCCC2)CC(=O)NO)n1

- IC50 [1]: > 2000 nM
SMILES: NC(=O)c1noc([C@@H](CCCC2CCCCC2)CC(=O)NO)n1

- IC50 [1]: 25 nM
SMILES: O=C(C[C@@H](CCCC1CCCCC1)c1nc(C(=O)N2CCOCC2)no1)NO

- IC50 [1]: 37 nM
SMILES: O=C(C[C@@H](CCCC1CCCCC1)c1nc(C(=O)NCc2ccccn2)no1)NO

- IC50 [1]: 21 nM
SMILES: CC(C)NC(=O)c1noc([C@H](CCCC2CCCCC2)CC(=O)NO)n1

- IC50 (Stromelysin-1): 28000 nM
- IC50 [14]: 9.3 nM
- solubility [22]: 900 µg/mL (≈ 2550 µM)
- IC50 [1]: 10 nM
- logD [25]: 3.6
SMILES: CN(C)C(=O)c1noc([C@H](CCCC2CCCCC2)CC(=O)NO)n1
- TED (Zone of skin [10]): 2.6 microg/cm2/h
- Activity (Fibroblast [16]): 67%

- IC50 [1]: 57 nM
SMILES: O=C(C[C@@H](CCCC1CCCCC1)c1nc(C(=O)NCc2ccccc2)no1)NO

- IC50 [1]: 73 nM
SMILES: NC(=O)c1coc([C@H](CCCC2CCCCC2)CC(=O)NO)n1

- IC50 [1]: 21 nM
SMILES: O=C(O)CNC(=O)c1noc([C@H](CCCC2CCCCC2)CC(=O)NO)n1

- IC50 [1]: 65 nM
SMILES: CN(Cc1ccccc1)C(=O)c1noc([C@H](CCCC2CCCCC2)CC(=O)NO)n1

- IC50 [1]: 54 nM
SMILES: CN1CCN(C(=O)c2noc([C@H](CCCC3CCCCC3)CC(=O)NO)n2)CC1

- IC50 [1]: 17 nM
SMILES: Cc1oc([C@H](CCCC2CCCCC2)CC(=O)NO)nc1C(=O)N(C)C

- IC50 [1]: 26 nM
SMILES: O=C(C[C@@H](CCCC1CCCCC1)c1nc(C(=O)N2CCCCC2)no1)NO

- IC50 [1]: 17 nM
SMILES: Cc1oc([C@H](CCCC2CCCCC2)CC(=O)NO)nc1C(N)=O
